ChEMBL document CHEMBL4396880, “Development of Small-Molecules Targeting Receptor Activator of Nuclear Factor-κB Ligand (RANKL)-Receptor Activator of Nuclear Factor-κB (RANK) Protein-Protein Interaction by Structure-Based Virtual Screening and Hit Optimization” (J Med Chem, 2019)
pIC50, pKd: −log10 of the molar value. Active and inactive are the calls of the source. No cut-off for these calls is given here.

Legend:
[1] = target: T1, Tumor necrosis factor ligand superfamily member 11/11A (Mus musculus) (UniProt O35235+O35305); experiment: Inhibition of RANKL-RANK protein-protein interaction in C57/BL6 mouse bone marrow macrophage assessed as suppression of M-CSF/mRANKL-induced osteoclastogenesis by measuring reduction in TRAP activity at 5 uM measured after 3 days by colorimetric assay relative to control
Summary of the method: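 BMMs were incubated with the test compound at 5 μM, together with RANKL (50 ng/mL) and M-CSF (20 ng/mL), for 3 days. Osteoclastogenesis was then read out as tartrate-resistant acid phosphatase (TRAP) activity.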

[2] = target: T1, Tumor necrosis factor ligand superfamily member 11/11A (Mus musculus); experiment: (§1) Inhibition of RANKL-RANK protein-protein interaction in C57/BL6 mouse bone marrow macrophage assessed as suppression of M-CSF/mRANKL-induced osteoclast differentiation by measuring decrease in multinucleated TRAP+ cells at 10 uM supplemented with fresh medium containing compounds every 2 days for 5 to 6 days by TRAP staining-based microscopic analysis relative to control; format: cell-based
Summary of the method: (§2)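 Bone marrow macrophages were exposed to the test compound at the indicated concentrations for 5 days under M-CSF/RANKL stimulation. TRAP-positive multinucleated cells were then counted as the measure of osteoclast formation.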

[3] = target: T1, Tumor necrosis factor ligand superfamily member 11/11A (Mus musculus); experiment: Inhibition of RANKL-RANK protein-protein interaction in C57/BL6 mouse bone marrow macrophage assessed as suppression of M-CSF/mRANKL-induced osteoclastogenesis by measuring reduction in NFATc1 mRNA level measured after 3 days by Trizol-reagent-based qRT-PCR analysis
Summary of the method: (§3)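 BMMs were treated with graded compound concentrations during RANKL-driven osteoclastogenesis. On day 3 of culture, NFATc1, TRAP and cathepsin K transcripts were quantified by real-time PCR.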

[4] = target: T2, Tumor necrosis factor ligand superfamily member 11 (Homo sapiens, UniProt O14788); experiment: Binding affinity to human RANKL by surface plasmon resonance analysis
T2 sequence (O14788 whole entry): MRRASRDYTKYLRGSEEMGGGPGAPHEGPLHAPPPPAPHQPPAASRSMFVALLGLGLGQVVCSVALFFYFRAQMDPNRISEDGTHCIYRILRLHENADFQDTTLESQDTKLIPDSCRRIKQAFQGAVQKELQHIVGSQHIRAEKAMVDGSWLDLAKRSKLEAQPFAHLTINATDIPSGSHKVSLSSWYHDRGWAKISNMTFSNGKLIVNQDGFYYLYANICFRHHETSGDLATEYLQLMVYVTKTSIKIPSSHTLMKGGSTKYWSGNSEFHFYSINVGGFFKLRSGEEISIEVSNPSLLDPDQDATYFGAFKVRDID

BMDM = experiment: Cytotoxicity against M-CSF-stimulated C57/BL6 mouse bone marrow macrophages assessed as reduction in cell viability up to 10 uM measured after 2 days by MTT assay; format: cell-based; details: 48 h
[5] = target: T1, Tumor necrosis factor ligand superfamily member 11/11A (Mus musculus); experiment: Inhibition of RANKL-RANK protein-protein interaction in C57/BL6 mouse bone marrow macrophage assessed as suppression of M-CSF/mRANKL-induced osteoclastogenesis by measuring reduction in TRAP mRNA level measured after 3 days by Trizol-reagent-based qRT-PCR analysis; summary of the method: as §3
[6] = target: T1, Tumor necrosis factor ligand superfamily member 11/11A (Mus musculus); experiment: Inhibition of RANKL-RANK protein-protein interaction in C57/BL6 mouse bone marrow macrophage assessed as suppression of M-CSF/mRANKL-induced osteoclastogenesis by measuring reduction in cathepsin K mRNA level measured after 3 days by Trizol-reagent-based qRT-PCR analysis; summary of the method: as §3
[7] = target: T3, Tumor necrosis factor ligand superfamily member 11/11A (Mus musculus, UniProt O35235+O35305); experiment: as §1, with “cells” for “cells at 10 uM”, “analysis” for “analysis relative to control”; format: cell-based; summary of the method: as §2
T3 sequence (O35235 whole entry): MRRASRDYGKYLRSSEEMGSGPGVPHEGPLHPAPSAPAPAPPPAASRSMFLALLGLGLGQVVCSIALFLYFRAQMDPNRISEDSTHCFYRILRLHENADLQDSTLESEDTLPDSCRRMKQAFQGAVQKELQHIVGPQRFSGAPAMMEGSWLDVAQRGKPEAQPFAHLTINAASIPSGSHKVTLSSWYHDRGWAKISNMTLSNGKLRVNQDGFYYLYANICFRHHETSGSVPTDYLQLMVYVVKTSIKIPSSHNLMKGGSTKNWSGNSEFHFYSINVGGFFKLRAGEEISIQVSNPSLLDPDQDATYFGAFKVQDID
T3 sequence (O35305 whole entry): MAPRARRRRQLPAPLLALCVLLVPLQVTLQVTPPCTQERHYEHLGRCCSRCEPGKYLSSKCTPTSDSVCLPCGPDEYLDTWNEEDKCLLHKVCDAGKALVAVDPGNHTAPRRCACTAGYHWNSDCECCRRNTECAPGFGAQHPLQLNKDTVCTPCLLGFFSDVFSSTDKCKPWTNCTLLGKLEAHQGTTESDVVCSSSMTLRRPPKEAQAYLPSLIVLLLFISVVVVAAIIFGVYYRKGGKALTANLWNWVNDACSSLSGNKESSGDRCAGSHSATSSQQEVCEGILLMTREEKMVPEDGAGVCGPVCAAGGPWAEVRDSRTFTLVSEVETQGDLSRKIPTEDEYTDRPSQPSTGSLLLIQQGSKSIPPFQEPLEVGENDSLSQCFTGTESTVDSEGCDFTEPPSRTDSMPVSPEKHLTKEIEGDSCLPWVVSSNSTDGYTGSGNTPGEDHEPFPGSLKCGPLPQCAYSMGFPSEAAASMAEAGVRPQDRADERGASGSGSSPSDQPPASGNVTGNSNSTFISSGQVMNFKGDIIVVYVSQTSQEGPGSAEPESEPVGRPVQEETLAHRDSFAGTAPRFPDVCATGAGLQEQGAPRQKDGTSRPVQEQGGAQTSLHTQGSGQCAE

[8] = target: T1, Tumor necrosis factor ligand superfamily member 11/11A (Mus musculus); experiment: as above; format: cell-based; summary of the method: as §2
[9] = target: T2, Tumor necrosis factor ligand superfamily member 11; experiment: (§4) Inhibition of RANK binding to human RANKL measured after 1 h by surface plasmon resonance analysis
[10] = target: T4, Tumor necrosis factor ligand superfamily member 11 (Homo sapiens) (UniProt O14788); experiment: as §4
T4 sequence (whole entry): T2 sequence (O14788 whole entry)

[11] = target: T1, Tumor necrosis factor ligand superfamily member 11/11A (Mus musculus); experiment: as §1, with “5” for “10”; format: cell-based; summary of the method: as §2
[12] = target: T1, Tumor necrosis factor ligand superfamily member 11/11A (Mus musculus); experiment: as §1, with “5” for “10”, “analysis” for “analysis relative to control”; format: cell-based; summary of the method: as §2
[13] = target: T1, Tumor necrosis factor ligand superfamily member 11/11A (Mus musculus); experiment: Inhibition of RANKL-RANK protein-protein interaction in C57/BL6 mouse bone marrow macrophage assessed as suppression of M-CSF/mRANKL-induced osteoclastogenesis by measuring reduction in c-fos expression measured after 3 days by Western blot analysis
[14] = target: T1, Tumor necrosis factor ligand superfamily member 11/11A (Mus musculus); experiment: Inhibition of RANKL-RANK protein-protein interaction in C57/BL6 mouse bone marrow macrophage assessed as suppression of M-CSF/mRANKL-induced osteoclastogenesis by measuring reduction in NFATc1 mRNA level at 2.5 uM measured after 3 days by Trizol-reagent-based qRT-PCR analysis; summary of the method: as §3
[15] = target: T1, Tumor necrosis factor ligand superfamily member 11/11A (Mus musculus); experiment: as §1, with “nuclei size of F-actin ring formation” for “multinucleated TRAP+ cells”, “5” for “10”, “rhodamine phalloidin/DAPI” for “TRAP”, “analysis” for “analysis relative to control”; format: protein assay
[16] = target: T1, Tumor necrosis factor ligand superfamily member 11/11A (Mus musculus); experiment: Inhibition of RANKL-RANK protein-protein interaction in C57/BL6 mouse bone marrow macrophage assessed as suppression of M-CSF/mRANKL-induced osteoclastogenesis by measuring reduction in cathepsin K mRNA level at 2.5 uM measured after 3 days by Trizol-reagent-based qRT-PCR analysis; summary of the method: as §3
[17] = Cytotoxicity against M-CSF-stimulated C57/BL6 mouse bone marrow macrophages assessed as cell viability at 10 uM measured after 2 days by MTT assay (reference value: 100%); format: cell-based; details: M-CSF-stimulated bone marrow macrophages (BMDM), read-out: Activity
[18] = target: T1, Tumor necrosis factor ligand superfamily member 11/11A (Mus musculus); experiment: Inhibition of RANKL-RANK protein-protein interaction in C57/BL6 mouse bone marrow macrophage assessed as suppression of M-CSF/mRANKL-induced osteoclastogenesis by measuring reduction in TRAP mRNA level at 2.5 uM measured after 3 days by Trizol-reagent-based qRT-PCR analysis; summary of the method: as §3
Tumor necrosis factor = Tumor necrosis factor (Homo sapiens, UniProt P01375); experiment: Binding affinity to human TNFalpha by surface plasmon resonance analysis
Chain of Tumor necrosis factor (P01375 whole entry): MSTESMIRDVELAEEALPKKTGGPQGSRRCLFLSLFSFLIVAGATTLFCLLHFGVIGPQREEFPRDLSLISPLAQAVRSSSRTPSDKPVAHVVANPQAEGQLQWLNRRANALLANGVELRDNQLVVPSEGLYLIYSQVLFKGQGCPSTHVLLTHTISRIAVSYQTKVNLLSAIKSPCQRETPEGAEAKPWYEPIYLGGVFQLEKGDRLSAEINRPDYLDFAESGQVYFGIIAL

[19] = target: T1, Tumor necrosis factor ligand superfamily member 11/11A (Mus musculus); experiment: Inhibition of RANKL-RANK protein-protein interaction in C57/BL6 mouse bone marrow macrophage assessed as suppression of M-CSF/mRANKL-induced osteoclastogenesis by measuring reduction in NFATc1 expression measured after 3 days by Western blot analysis
[20] = target: T1, Tumor necrosis factor ligand superfamily member 11/11A (Mus musculus); experiment: as §1, with “nuclei number of F-actin ring formation” for “multinucleated TRAP+ cells”, “5” for “10”, “rhodamine phalloidin/DAPI” for “TRAP”, “analysis” for “analysis relative to control”; format: protein assay
[21] = target: T1, Tumor necrosis factor ligand superfamily member 11/11A (Mus musculus); experiment: Inhibition of RANKL-RANK protein-protein interaction in C57/BL6 mouse bone marrow macrophage assessed as suppression of M-CSF/mRANKL-induced bone resorption at 1 to 5 uM measured after 2 days by toluidine blue staining-based confocal microscopic analysis

For Cc1cccc(C)c1NC(=O)C(Cc1c[nH]c2ccccc12)NC(=O)OCc1ccccc1 (racemic), the inhibition [1] was 54.9 to 68.4%, the inhibition [2] was 93.3% and the inhibition [3] was “Dose-dependent effect”. The pKd [4] was 5.01, the Activity (BMDM) was “Non-Toxic” and the inhibition [5] was “Dose-dependent effect”. For the same compound, the inhibition [6] was “Dose-dependent effect”, the pIC50 [7] was 5.18 and the inhibition [8] was “Dose-dependent effect”. For the same compound, the pIC50 [9] was 4.58, the inhibition [10] was “Dose-dependent effect” and the inhibition [11] was 50%.
In the case of Cc1cccc(C)c1NC(=O)C(Cc1c[nH]c2ccccc12)NCCCc1ccccc1 (racemic), the inhibition [1] was 92.9%, the inhibition [12] was 100% and the inhibition [13] was “Dose-dependent effect”. For the same compound, the inhibition [14] was “Active”, the inhibition [15] was “Dose-dependent effect” and the inhibition [16] was “Active”. For the same compound, the viability at 48 h, 10 µM [17] was 110%, the inhibition [18] was “Active” and the pKd (Tumor necrosis factor) was 4.03. For the same compound, the pKd [4] was 6.21, the inhibition [19] was “Dose-dependent effect” and the inhibition [20] was “Dose-dependent effect”. For the same compound, the inhibition [21] was “Active” and the inhibition [8] was “Dose-dependent effect”.
